The record followed here is ChEMBL document CHEMBL3526048, “In vitro metabolism of rivoglitazone, a novel peroxisome proliferator-activated receptor γ agonist, in rat, monkey, and human liver microsomes and freshly isolated hepatocytes” (Drug Metab Dispos, 2011).

SMILES strings stand for the structures.

For data set [1], the target named is T1, UDP-glucuronosyltransferase 1A1 (Homo sapiens, UniProt P22309).
T1 sequence (P22309 whole entry): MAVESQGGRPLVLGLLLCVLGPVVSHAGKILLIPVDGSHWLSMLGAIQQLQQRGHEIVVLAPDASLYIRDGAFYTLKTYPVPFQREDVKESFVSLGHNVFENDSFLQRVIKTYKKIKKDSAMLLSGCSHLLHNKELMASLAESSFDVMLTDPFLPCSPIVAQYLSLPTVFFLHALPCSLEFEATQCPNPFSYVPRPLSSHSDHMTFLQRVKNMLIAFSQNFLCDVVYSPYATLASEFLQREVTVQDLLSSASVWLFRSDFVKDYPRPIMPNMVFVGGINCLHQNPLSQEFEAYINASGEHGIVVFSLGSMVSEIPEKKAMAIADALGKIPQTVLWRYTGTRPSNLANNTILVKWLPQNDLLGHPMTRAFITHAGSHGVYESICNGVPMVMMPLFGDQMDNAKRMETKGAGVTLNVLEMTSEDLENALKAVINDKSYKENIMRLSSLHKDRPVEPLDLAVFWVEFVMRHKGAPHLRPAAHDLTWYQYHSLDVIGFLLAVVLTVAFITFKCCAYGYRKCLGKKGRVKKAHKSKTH
In words: Activity of human UGT1A1 expressed in microsomes isolated from baculovirus infected insect cell assessed as enzyme-mediated (2S,3S,4S,5R,6R)-6-((1-carboxy-2-(4-((6-methoxy-1-methyl-1H-benzo[d]imidazol-2-yl)methoxy)phenyl)ethylthio)carbonylamino)-3,4,5-trihydroxytetrahydro-2H-pyran-2-carboxylic acid formation at 20 uM after 4 hrs by radio-HPLC/LC-MS/MS analysis in presence of UDPGA. The format is ADME. In short, it runs like this:
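Alamethicin (50 μg/mg protein, 15 min on ice) pretreated expressed human UGT microsomes (1 mg/ml protein) from baculovirus-infected insect cells. Incubation with [¹⁴C]rivoglitazone (20 μM) in 100 mM Tris-HCl (pH 7.5) with 10 mM MgCl₂, started by 5 mM UDPGA, 4 h at 37°C with shaking. UGT insect-cell control supersomes were run alongside. Acetonitrile stop, concentrated supernatant analysed by radio-HPLC, LC-MS and LC-MS/MS.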

Data set [2] in a line: Drug metabolism in human hepatocytes assessed as formation of (2S,3S,4S,5R,6R)-6-((1-carboxy-2-(4-((6-methoxy-1-methyl-1H-benzo[d]imidazol-2-yl)methoxy)phenyl)ethylthio)carbonylamino)-3,4,5-trihydroxytetrahydro-2H-pyran-2-carboxylic acid at 30 uM after 3 hrs by radio-HPLC/LC-MS/MS analysis in presence of UDPGA and UDPGA/SAM. The format is ADME, cell-based, Hepatocyte.
In data set [3] the target is T2, Cytochrome P450 2C19 (Homo sapiens, UniProt P33261). The experiment in a line: Activity of human CYP2C19 expressed in microsomes isolated from baculovirus infected insect cell assessed as enzyme-mediated 5-(4-((6-methoxy-1H-benzo[d]imidazol-2-yl)methoxy)benzyl)thiazolidine-2,4-dione formation at 20 uM after 2 hrs by radio-HPLC/LC-MS/MS analysis in presence of NADPH-generating system and NADPH-generating system/SAM. In kind it is ADME. In short, it runs like this:
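Baculovirus/insect-cell microsomes expressing single human CYPs, 1 mg/ml protein, with 50 mM potassium phosphate (pH 7.4) or 100 mM Tris-HCl (pH 7.5). NADPH-generating system: 2 mM NADP⁺, 20 mM glucose 6-phosphate, 2 units/ml G6PDH, 10 mM MgCl₂. [¹⁴C]rivoglitazone at 20 μM, 2 h at 37°C with shaking. Control used insect-cell control supersomes. Stopped with acetonitrile; supernatant concentrated under nitrogen; metabolites analysed by radio-HPLC, LC-MS and LC-MS/MS.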

Data set [4] deals with T3, UDP-glucuronosyltransferase 1A3 (Homo sapiens, UniProt P35503).
T3 sequence (P35503 whole entry): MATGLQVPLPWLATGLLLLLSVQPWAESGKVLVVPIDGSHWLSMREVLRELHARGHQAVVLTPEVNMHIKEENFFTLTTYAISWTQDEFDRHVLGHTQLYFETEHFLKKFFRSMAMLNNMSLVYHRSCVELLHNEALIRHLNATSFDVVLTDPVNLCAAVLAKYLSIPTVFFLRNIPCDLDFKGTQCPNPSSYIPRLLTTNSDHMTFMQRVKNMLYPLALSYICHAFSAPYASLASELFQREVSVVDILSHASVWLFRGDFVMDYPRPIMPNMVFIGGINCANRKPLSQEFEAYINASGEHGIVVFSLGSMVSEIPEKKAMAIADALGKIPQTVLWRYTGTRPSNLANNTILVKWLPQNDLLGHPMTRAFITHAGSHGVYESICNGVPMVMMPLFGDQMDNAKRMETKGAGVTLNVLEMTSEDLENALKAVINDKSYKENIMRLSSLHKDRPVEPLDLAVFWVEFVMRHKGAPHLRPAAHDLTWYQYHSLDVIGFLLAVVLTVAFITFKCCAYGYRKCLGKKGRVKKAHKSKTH
The experiment in a line: Activity of human UGT1A3 expressed in microsomes isolated from baculovirus infected insect cell assessed as enzyme-mediated 5-hydroxy-5-(4-((6-methoxy-1-methyl-1H-benzo[d]imidazol-2-yl)methoxy)benzyl)thiazolidine-2,4-dione formation at 20 uM after 4 hrs by radio-HPLC/LC-MS/MS analysis in presence of NADPH-generating system and NADPH-generating system/SAM in presence of UDPGA and UDPGA/SAM. The format is ADME.

Data set [5] concerns the target Cytochrome P450 3A4 (Homo sapiens, UniProt P08684). In words: Activity of human CYP3A4 expressed in microsomes isolated from baculovirus infected insect cell assessed as enzyme-mediated 3-(4-((6-methoxy-1-methyl-1H-benzo[d]imidazol-2-yl)methoxy)phenyl)-2-(methylthio)propanamide formation at 20 uM after 2 hrs by radio-HPLC/LC-MS/MS analysis in presence of NADPH-generating system/SAM. The format is ADME.

For data set [6], the system named is Liver microsome. The experiment in a line: Drug metabolism in human liver microsomes assessed as formation of 5-hydroxy-5-(4-((6-methoxy-1-methyl-1H-benzo[d]imidazol-2-yl)methoxy)benzyl)thiazolidine-2,4-dione at 20 uM after 2 hrs by radio-HPLC/LC-MS/MS analysis in presence of NADPH-generating system and NADPH-generating system/SAM. The format is ADME. (In general: Liver microsomes are vesicles of endoplasmic reticulum, rich in cytochrome P450 enzymes.)

Data set [7] concerns the target T3, UDP-glucuronosyltransferase 1A3. In words: Activity of human UGT1A3 expressed in microsomes isolated from baculovirus infected insect cell assessed as enzyme-mediated 2-hydroxy-3-(4-((6-methoxy-1-methyl-1H-benzo[d]imidazol-2-yl)methoxy)phenyl)propanamide formation at 20 uM after 4 hrs by radio-HPLC/LC-MS/MS analysis in presence of NADPH-generating system and NADPH-generating system/SAM in presence of UDPGA and UDPGA/SAM. The format is ADME.

Data set [8] addresses T2, Cytochrome P450 2C19. The experiment in a line: Activity of human CYP2C19 expressed in microsomes isolated from baculovirus infected insect cell assessed as enzyme-mediated (2S,3S,4S,5R,6R)-6-((1-carboxy-2-(4-((6-methoxy-1-methyl-1H-benzo[d]imidazol-2-yl)methoxy)phenyl)ethylthio)carbonylamino)-3,4,5-trihydroxytetrahydro-2H-pyran-2-carboxylic acid formation at 20 uM after 2 hrs by radio-HPLC/LC-MS/MS analysis in presence of NADPH-generating system/SAM. The format is ADME.

T2 sequence (P33261 whole entry): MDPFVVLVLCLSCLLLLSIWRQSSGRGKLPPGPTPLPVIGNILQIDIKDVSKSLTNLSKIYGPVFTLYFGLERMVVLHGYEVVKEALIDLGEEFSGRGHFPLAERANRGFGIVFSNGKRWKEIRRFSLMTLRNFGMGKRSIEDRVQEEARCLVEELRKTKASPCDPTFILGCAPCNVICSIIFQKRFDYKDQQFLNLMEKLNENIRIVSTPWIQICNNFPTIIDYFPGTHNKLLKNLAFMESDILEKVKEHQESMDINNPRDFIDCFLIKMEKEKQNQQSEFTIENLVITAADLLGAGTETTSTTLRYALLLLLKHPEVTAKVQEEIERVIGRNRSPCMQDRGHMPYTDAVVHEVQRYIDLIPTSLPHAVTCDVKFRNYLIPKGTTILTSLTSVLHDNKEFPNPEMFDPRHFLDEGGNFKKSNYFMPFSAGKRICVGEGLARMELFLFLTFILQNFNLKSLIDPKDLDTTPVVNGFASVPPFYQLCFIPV
Chain of Cytochrome P450 3A4 (P08684 whole entry): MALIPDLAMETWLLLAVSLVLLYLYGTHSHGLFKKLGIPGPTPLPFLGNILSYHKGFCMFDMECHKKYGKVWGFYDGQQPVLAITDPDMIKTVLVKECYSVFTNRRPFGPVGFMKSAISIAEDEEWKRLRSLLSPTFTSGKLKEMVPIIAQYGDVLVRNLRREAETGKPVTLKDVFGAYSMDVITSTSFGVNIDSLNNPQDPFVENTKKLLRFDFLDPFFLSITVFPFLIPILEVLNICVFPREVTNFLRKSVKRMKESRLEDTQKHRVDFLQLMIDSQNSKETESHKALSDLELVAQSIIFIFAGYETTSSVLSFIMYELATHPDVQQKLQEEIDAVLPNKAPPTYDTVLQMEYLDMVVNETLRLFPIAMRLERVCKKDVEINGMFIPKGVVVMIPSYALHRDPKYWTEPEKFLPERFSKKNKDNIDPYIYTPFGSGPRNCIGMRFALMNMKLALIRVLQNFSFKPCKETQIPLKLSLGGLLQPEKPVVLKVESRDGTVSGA

In the case of `COc1ccc2nc(COc3ccc(C[14CH]4SC(=O)NC4=O)cc3)n(C)c2c1.Cl` (racemic), the Drug metabolism entry is recorded as “metabolite_not_detected” in data set [1]; “metabolite_detected” in data set [2]; “metabolite_detected” in data set [3]; “metabolite_not_detected” in data set [4]; “metabolite_not_detected” in data set [5]; “metabolite_detected” in data set [6]. The Drug metabolism entry in data set [7] and in data set [8] was “metabolite_not_detected” each time.
